# Data published in ChEMBL document CHEMBL4513216, “Probing the Open Global Health Chemical Diversity Library for Multistage-Active Starting Points for Next-Generation Antimalarials” (ACS Infect Dis, 2020).
# Assay: Toxicity liver stage against HepG2, at 10uM
# Type: cell-based
# Design: test concentration 10 uM, cell line HepG2-A16-CD81EGFP
# Settings: human, HepG2-A16-CD81EGFP cells; read-out: INHIBITION
# How it was run: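 Uninfected HepG2-A16-CD81EGFP cells, 3 × 10^3 per well, 1536-well, plated on prespotted compound at 10 μM final, parasite-free screening media added to match infected plates; puromycin 10 μM positive, DMSO 0.5% negative; run in parallel with 48 h PbLuc assay at 37 °C, 5% CO2; viability by CellTiter-Glo luminescence, normalized to controls.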
row,SMILES,cytotoxicity at 10 µM [%]
1,c1ccc2oc(C3CCN(Cc4ncon4)CC3)nc2c1,2.56
2,COCCN1C[C@H]2CN(C(=O)C3CC3)CCN2C1=O,7.37
3,COCCCNC(=O)N1CCN(C(=O)c2nsc3ccc(C)cc23)CC1,12.3
4,O=C(c1cccs1)N1CCN(Cc2cc(=O)c3ccccc3[nH]2)CC1,-2.93
5,Cc1nn(-c2ccccc2Cl)c(C)c1CCC(=O)O,4.68
6,O=C(NCCn1cccc1)C(c1ccccc1)N1CCCC1 (centres undefined),-0.288
7,CC(C)(C)C(=O)CN1CCc2ccccc2NCCC1=O,-104
8,CC1=Nc2c(c(=O)[nH]n2C2CCCC2)C(c2ccc(O)cc2)S1 (centres undefined),-3.39
9,CCc1cnc2c(c1Nc1ccccc1OC)c(=O)n(C)c(=O)n2C,6.87
10,O=C(Cn1c(=O)oc2ccccc21)N1Cc2cncnc2C1,-0.0603
11,CN1CCN(C(=O)c2ncn3c2CNS(=O)(=O)c2ccccc2-3)CC1,4.5
12,O=C(N1CCCC1)N1CCC2(CC(=O)N(c3ccc4c(c3)OCO4)C2)C1 (centres undefined),9.79
13,O=C([C@H]1CCCO1)N1CCN(Cc2cccnc2)c2ncccc2C1,13.2
14,Cc1ccc(N2CCCc3sc(C(=O)NCC4CCCO4)nc32)nn1 (centres undefined),-1.19
15,CN(C)C(=O)[C@@H]1CCO[C@@H]2CCN(c3ncccn3)C[C@H]21,6.65
16,NC(=O)N1CC[C@@H]2O[C@@H](COCC(=O)N3CCCC3)CC[C@@H]21,-0.356
17,Cc1ccc(CS(=O)(=O)N2CC[C@H]3[C@H]2CC(=O)N3C)cc1,-7.33
18,Cc1csc(CN2CC[C@H]3C[C@H](C)O[C@@H]3C2)n1,2.58
19,Cc1nc(CN2C(=O)CC[C@@H]3[C@H]2CCN3C(=O)C2CCCO2)cs1 (some centres undefined),-9.33
20,Cc1ccsc1C(=O)N1CCn2cnc(COCC3CC3)c2C1,6.93
21,COc1ccc(C(=O)COc2coc(CN3CCSCC3)cc2=O)cc1,8.13
22,NC(=O)Cn1nc(-c2ccccc2F)ccc1=O,-7.69

row,SMILES,cytotoxicity at 10 µM [%]
1,CC(C)n1[nH]c(=O)c2c1NC(=O)CC2c1cccnc1 (centres undefined),-6.15
2,Cn1cc(N2CCC3(CCN(S(=O)(=O)C4CC4)C3)C2=O)cn1 (centres undefined),-2.45
3,CNC(=O)N1C[C@H]2CC[C@@]3(N=C(c4ccccc4)NC3=O)[C@H]2C1,-9.84
4,CC(C(=O)Nc1ccon1)n1ccc(C(F)(F)F)n1 (centres undefined),5.15
5,CCn1nc(C)c2nc(C(C)C)nc(N3CCCC3)c21,-1.61
6,Cc1cc(C(F)(F)F)nn1CC(C)C(=O)Nc1cccnc1 (centres undefined),11.5
7,Cc1ccccc1C(=O)N1CC[C@H](O)[C@@H](N2CCOCC2)CC1,5.32
8,Cc1nc(Nc2ncccn2)cc(C2CCCN2C2CCOCC2)n1 (centres undefined),-4.45
9,O=C(CCS(=O)(=O)C1CCCC1)N1CCCC(n2ccnc2)C1 (centres undefined),-0.968
10,CCOC(C)c1nccn1CC(=O)Nc1cc(C)on1 (centres undefined),-5.58
11,CS(=O)(=O)NCC1Cc2ccccc2O1 (centres undefined),2.01
12,Cn1cc(C(=O)NCCc2ccc(OC3CCCC3)cc2)ccc1=O,-2.51
13,COC(CNC(=O)c1ccc[nH]1)c1cccc(Cl)c1 (centres undefined),-0.23
14,Clc1ccc(C2(NCc3noc(C4CC4)n3)CCOCC2)cc1,-3.1
15,O=C(c1cc(Cl)c2c(c1)OCO2)N1CCN(c2ncccn2)CC1,-0.769
16,Cc1cc(C)n(CC2CCCN2C(=O)c2ccc3[nH]cnc3c2)n1 (centres undefined),3.18
17,O=C(C[S+]([O-])Cc1cccc(Cl)c1)NC1CCCC1 (centres undefined),0.808
18,CC1(C)CN(CC(F)(F)F)CCN1CC(N)=O,9.92
19,CN(C(=O)c1ccc[nH]1)C1CC(=O)N(Cc2ccccc2)C1=O (centres undefined),8.02
20,Cc1cc(C2CCCN(CC(=O)N3CCc4ccccc43)C2)n[nH]1 (centres undefined),2.01
21,O=C(c1occc1CN1C(=O)Cc2ccccc21)N1CCCCCC1,4.52
22,Cc1nn(C)c(Cl)c1C1CCCN1c1ncnc2[nH]ccc12 (centres undefined),10.9

row,SMILES,cytotoxicity at 10 µM [%]
1,COCC(O)CN(C)C(=O)c1cccc(-c2csc(C)n2)c1 (centres undefined),-3.04
2,c1nc(N2CCN(Cc3nnnn3C3CC3)CC2)c2sccc2n1,24.5
3,CS(=O)(=O)c1ccc(NCCC2CCCO2)c(S(C)(=O)=O)c1 (centres undefined),-4.27
4,O=C(NCCNS(=O)(=O)C1CCCCC1)c1ccccc1,-3.82
5,CC(C)c1nccc([C@H]2C[C@@H]3CCN(Cc4ccco4)C[C@H]3O2)n1,-5.25
6,COC(=O)NCC(=O)N1CCCC(c2ncc[nH]2)C1 (centres undefined),2.42
7,CCN(CC)S(=O)(=O)N1CCCC(c2nccn2Cc2cccnc2)C1 (centres undefined),7.07
8,C=C(C)CNC(=O)C1CCC(=O)N(C2CCCC2)C1 (centres undefined),-3.4
9,CC1(c2ccccc2)CCC(=O)N(CCN2CCOCC2)C1 (centres undefined),-8.65
10,CC(C(=O)N1CCN(CCOc2ccccc2)CC1)n1cc(Cl)cn1 (centres undefined),10.4
11,CC1(C)CC(CN2CCC3(CCC(=O)N(CCO)C3)CC2)CCO1 (centres undefined),18
12,COc1ccc(-n2cccn2)c(CN2CCOCC(CN(C)C)C2)c1 (centres undefined),-14.6
13,Cc1ccc(-c2ncc(C(=O)N3CCCN4CCC[C@H]4C3)c(O)n2)cc1,-8.04
14,O=C(O)C1(n2cccn2)CCN(c2nc(-c3ccccc3)no2)CC1,7.47
15,CCNC(=O)[C@@H]1C[C@@H](N)CN1C(=O)CCc1ccc(C)c(C)c1,2.72
16,Cc1nn(CC(=O)N2CCC3(CN(C)C(=O)O3)C2)c(=O)c2ccccc12 (centres undefined),9.74
17,Cc1cc(C(F)(F)F)nc(CCNc2nc(C)nc3c2cnn3C)n1,4.79
18,CCn1nc(CC(C)C)cc1C(=O)NCC(F)(F)F,21.3
19,Cc1cc(-c2cncnc2)ccc1OCC(N)=O,8.07
20,Cc1ccccc1CSc1nc(N)cc(N2CCCC(O)C2)n1 (centres undefined),-6.52
21,Cc1ccc(C)c(C(=O)N2CCC3(CCC(=O)N(CC(N)=O)C3)CC2)c1,17.7
22,CCc1nc(CC(=O)N2CCCC2c2c(C)nn(C)c2OC)cs1 (centres undefined),-2.17

row,SMILES,cytotoxicity at 10 µM [%]
1,Cc1cc(C)n(CC2CN(CC3CCCC3)CCO2)n1 (centres undefined),-16.4
2,CCn1cc(CN2CCCN(C(=O)CCc3cnn(C)c3)CC2)cn1,0.153
3,Cc1nc2cc(O)nn2c(C)c1CCC(=O)NCCCC(C)C,-1.52
4,CC(C)c1nccn1C1CCCN(C(=O)CCCc2ccccn2)C1 (centres undefined),-9.02
5,CCOc1ccnc(N2CCN(C(=O)c3cccnc3)CC2)n1,-5.19
6,CC(C)c1noc(C(C)N2CCN(Cc3cccs3)CC2)n1 (centres undefined),-6.18
7,CNC(=O)c1ccc(C(=O)N2CCCC(n3ccnc3C)C2)cn1 (centres undefined),-0.248
8,CSc1nccn1-c1cccc(C(=O)NCCC(=O)NC(C)C)c1,0.153
9,CCOc1cc(C)nc(N2CCN(C(=O)c3cscn3)CC2)n1,-7.54
10,CC(C)Cc1nc(CN2CCOC(Cn3cncn3)C2)no1 (centres undefined),2.07
11,Cc1nc(CN(C)CC(c2cccs2)N2CCOCC2)no1 (centres undefined),-2.15
12,Cc1ccc(C(C)C(=O)N2CCCN(Cc3cscn3)CC2)cc1 (centres undefined),-5.31
13,CC(C)c1nc(C2CCCN(C(=O)CCn3ccccc3=O)C2)no1 (centres undefined),-18.4
14,CN(C)CC1CN(Cc2ccc(-n3cccn3)cc2)CCO1 (centres undefined),4.09
15,CNC(=O)CCS(=O)(=O)Cc1cc(Cl)c2c(c1)OCCO2,-4.89
16,CCCNC(=O)C1CCN(Cc2csc(CC)n2)CC1,-10.4
17,Cc1csc(N2CCCN(C(=O)c3ccoc3C)CC2)n1,-8.45
18,Cc1ccc(OCCN2CCCC(c3cc(C(N)=O)[nH]n3)C2)cc1 (centres undefined),-9.14
19,Cc1cnn(CC2CN(CC(=O)Nc3ccnn3C(C)C)CCO2)c1 (centres undefined),-8.06
20,Cc1cnn(CC2CCCN2CC(=O)NC2CCOCC2)c1 (centres undefined),-16
21,COCCOc1ncccc1C(=O)N1CCCC1Cn1cc(C)cn1 (centres undefined),-2.95
22,Cc1cnn(CC2CCCCN2C(=O)c2cccnc2N(C)C)c1 (centres undefined),-7.37

row,SMILES,cytotoxicity at 10 µM [%]
1,CC(=O)N1CCN(Cn2nc(-c3ccc(F)cc3)oc2=O)CC1,-3.89
2,Cc1cc2n(n1)CC(CNCc1cnn(-c3ccccc3)c1)CN2 (centres undefined),-9.01
3,CCN(C(=O)CS(=O)(=O)Cc1cc(Cl)c2c(c1)OCCCO2)C1CC1,0.787
4,CC(=O)N1CCCN(C(=O)c2ccn(-c3cccc(Cl)c3)n2)CC1,-1.37
5,COc1ccc(C)cc1C(C)NC(=O)NCCCn1cncn1 (centres undefined),2.62
6,Cc1cc(C)c(CNC(=O)N2CCCC2C(N)=O)c(=O)[nH]1 (centres undefined),-0.241
7,Cc1noc(C)c1CNc1cc(N2CCCC2CO)ncn1 (centres undefined),1.42
8,COc1ccc(OCCc2cc(C3CCN(CC(C)C)C3)n[nH]2)cc1 (centres undefined),1.97
9,Cc1ccc(CN(CCCN(C)C)Cc2cnc(N(C)C)nc2)o1,2.26
10,COCC1CN(Cc2cc(C)on2)Cc2cn(CC3CCCC3)nc21 (centres undefined),6.4
11,O=C(c1ccncc1)N1CCN2C[C@H](Oc3cccc(F)c3)C[C@H]2C1,8.28
12,O=C(Cc1ccccn1)N1CCC2(CC1)CN(CC1CC1)C(=O)CO2,7.43
13,O=C(NCCCO)c1cc(-c2cc[nH]n2)n2ccccc12,14.3
14,Cc1nc(N2CCCC2)nc2c1CCN(Cc1ccco1)CC2,-6.52
15,O=C([C@@H]1C[C@@H]2CCN(Cc3ccccn3)C[C@H]2O1)N1CCCO1,2.29
16,Cc1nc(CN2CCc3ncnc(-c4ccc(F)cc4)c3CC2)cs1,4.89
17,CC(C)N1CCC2(CCN(C(=O)c3cccnc3)CC2)C1,5.27
18,O=C(c1ccccc1F)N1C[C@H]2CCC[C@@]2(COCc2ccncc2)C1,7.4
19,Cc1cnc(N2CCc3ncnc(N4CCN(C)CC4)c3CC2)nc1,-1.73
20,O=C(NCc1ccccc1)N1C[C@@H]2C[C@H](C(=O)N3CCCC3)[C@H](C1)O2,8.46
21,O=c1c2c[nH]c(N3CCCC3)nc-2cn1CCc1ccc(Cl)cc1,11.9
